Data reported in ChEMBL document CHEMBL1134635, “Aziridinyl quinone antitumor agents based on indoles and cyclopent[b]indoles: structure-activity relationships for cytotoxicity and antitumor activity” (2001).

How the values were obtained:
NCI-H460 [1] = test: Concentration of the drug required for total growth inhibition against NSC H460 cell line.; assay type: functional; conditions: Homo sapiens, read-out: Log TGI (converted)
[2] = target: NAD(P)H dehydrogenase [quinone] 1 (Homo sapiens) (UniProt P15559); test: The substrate specificity obtained from the ratio of Vmax to KM for human DT-diaphorase (from non-small-cell lung NCI-H460 cell line); assay type: cell-based
Procedure, shortened: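 Recombinant human DT-diaphorase (from NCI-H460) at 1.4 × 10^-9 M final with 0.3 mM NADH in Tris buffer, quinone 1.3 × 10-6 to 6.7 × 10^-5 M final from a 4.0 mM DMSO stock. Both parts argon-purged 20 min and held at 30 °C 10 min, then mixed.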

[3] = system: Panel NCI-60 (60 carcinoma cell lines); test: Cancer specificity was measured from the +/- value under average log LC50 60-cell line.; assay type: functional; conditions: Homo sapiens, read-out: Average log LC50 (converted)
NCI-H460 [4] = test: Concentration of the drug required for 50% growth inhibition against NSC (non small cell) H460 cell line.; assay type: functional; conditions: Homo sapiens
NCI-H460 [5] = test: Concentration required for 50% cell kill. against NSC H460 cell line.; assay type: functional; conditions: Homo sapiens; for CC50: read-out: Log LC50 (the source's name) (converted)
Nucleic Acid = test: % of DNA reductive alkylation determined by catalytic reduction of aziridinyl quinones in presence of 600 bp calf thymus DNA; assay type: functional; set-up: concentration or dose not given beside the values; conditions: Bos taurus
Procedure, shortened: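 Calf thymus DNA (1-2 mg, sonicated to ~600 bp) in 0.05 M Tris pH 7.4 with Pd/C, quinone added at 5:1 base pair equivalents in DMSO. Degassed under argon, H2-purged 10 min, argon-purged, then 30 °C for 24 h anaerobically. Catalyst filtered off, DNA ethanol-precipitated twice, and alkylation quantified by absorbance at 550 nm (ε 800 M-1 cm-1).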

NCI-H460 [6] = test: Concentration required for total growth inhibition against NSC H460 cell line.; assay type: functional; conditions: Homo sapiens, read-out: Log TGI (converted)
NCI-H460 [7] = test: Concentration required for 50% growth inhibition against NSC (non small cell) H460 cell line.; assay type: functional; conditions: Homo sapiens
B16 [8] = test: Treated over control values(T/C) were measured at day 25 by B16 melanoma syngraft assay at 5 mg/kg/day on day 9 after sc tumor implantation of 10 E(5) cells; assay type: functional, Mus musculus; conditions: route subcutaneous
Procedure, shortened: (§1)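 B16 melanoma syngraft in C57/bl mice, 10^5 cells implanted subcutaneously in the front flank on day 0. T/C recorded at day 25. Toxic means early lethality, or ≥50% lethality before any control deaths.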

B16 [9] = test: Treated over control values(T/C) were measured at day 25 by B16 melanoma syngraft assay at 2 mg/kg/day on day 1 after sc tumor implantation of 10 E(5) cells; assay type: functional, Mus musculus; conditions: route subcutaneous; procedure, shortened: as §1
B16 [10] = test: Treated over control values(T/C) were measured at day 25 by B16 melanoma syngraft assay at 3 mg/kg/day on day 5 after sc tumor implantation of 10 E(5) cells; assay type: functional, Mus musculus; conditions: route subcutaneous; procedure, shortened: as §1
[11] = system: Panel NCI-60 (60 carcinoma cell lines); test: Cancer specificity was measured from the +/- value under average log LC50 NCI 60-cell line.; assay type: functional; conditions: Homo sapiens, read-out: Average log LC50 (converted)
NCI-H460 [12] = test: Concentration required for 50% cell kill against NSC H460 cell line.; assay type: functional; conditions: Homo sapiens, read-out: Log LC50 (the source's name) (converted)
[13] = system: Panel NCI-60 (60 carcinoma cell lines); test: Cancer specificity was measured from the +/- value under average log LC50 60-cell line; assay type: functional; conditions: Homo sapiens, read-out: Average log LC50 (converted)

Sequence of NAD(P)H dehydrogenase [quinone] 1 (Homo sapiens) (P15559 whole entry): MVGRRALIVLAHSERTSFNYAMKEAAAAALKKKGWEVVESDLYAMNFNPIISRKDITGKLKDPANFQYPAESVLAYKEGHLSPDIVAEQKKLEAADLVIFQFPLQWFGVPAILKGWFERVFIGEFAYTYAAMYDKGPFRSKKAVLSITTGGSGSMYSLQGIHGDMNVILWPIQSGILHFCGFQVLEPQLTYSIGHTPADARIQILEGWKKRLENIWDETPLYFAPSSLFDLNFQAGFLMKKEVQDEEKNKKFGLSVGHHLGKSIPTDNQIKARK

| Structure (SMILES) | TGI (NCI-H460 [1]) | Ratio [2] | LC50 [3] | GI50 (NCI-H460 [4]) | Activity (Nucleic Acid) | Activity (B16 [8]) | Activity (B16 [9]) | Activity (B16 [10]) | further results |
| --- | --- | --- | --- | --- | --- | --- | --- | --- | --- |
| CC1=C(N2CC2)C(=O)c2c([nH]c3c2CCC3O)C1=O (stereo not given) | 21.4 nM | 147000 | 18200 nM | 10 nM | 11.2% | – | – | – | LC50 (NCI-H460 [5]): 851 nM |
| CC1=C(N2CC2)C(=O)c2c(c3c(n2C)C(O)CC3)C1=O (stereo not given) | 7590 nM | 85500 | 100000 nM | 1260 nM | 0.3% | – | – | – | LC50 (NCI-H460 [5]): 50100 nM |
| CCOC(=O)c1[nH]c2c(c1COC(C)=O)C(=O)C(N1CC1)=CC2=O | 170 nM | 722000 | 2400 nM | 37.1 nM | 91.2% | – | – | – | CC50 (NCI-H460 [5]): 603 nM |
| O=C1C(N2CC2)=CC(=O)c2c1[nH]c(CO)c2CO | 1150 nM | 274000 | 8510 nM | 138 nM | 3.4% | – | – | – | LC50 (NCI-H460 [5]): 11700 nM |
| CC1=C(N2CC2)C(=O)c2c(CO)c(CO)n(C)c2C1=O | – | 32600 | – | – | 0% | – | – | – | – |
| CCOC(=O)c1[nH]c2c(c1CO)C(=O)C(N1CC1)=CC2=O | 100 nM | 4.3e+06 | 1620 nM | 10 nM | 37% | – | – | – | LC50 (NCI-H460 [5]): 631 nM |
| CC1=C(N2CC2)C(=O)c2c(c(CO)c(CO)n2C)C1=O | – | 41700 | – | – | 0% | >50% | – | – | TGI (NCI-H460 [6]): 219 nM; GI50 (NCI-H460 [7]): 38.9 nM |
| CC(=O)OC1CCc2c3c(n(C(C)=O)c21)C(=O)C=C(N1CC1)C3=O (stereo not given) | – | 705000 | – | – | 14% | – | – | – | – |
| CC(=O)OC1CCc2c3c(n(C)c21)C(=O)C(N1CC1)=C(C)C3=O (stereo not given) | – | 30000 | – | – | 1.4% | – | – | – | – |
| CC1=C(N2CC2)C(=O)c2c([nH]c(C)c2C)C1=O | – | – | – | – | – | >50% | 10% | 60% | – |
| CC(=O)OC1CCc2c1[nH]c1c2C(=O)C=C(N2CC2)C1=O (stereo not given) | – | 802000 | – | – | 29% | >50% | – | – | – |
| CC(=O)OC1CCc2c1[nH]c1c2C(=O)C(N2CC2)=C(C)C1=O (stereo not given) | – | 65500 | – | – | 21% | – | – | – | – |
| CC(=O)OCc1[nH]c2c(c1C)C(=O)C(N1CC1)=C(C)C2=O | – | – | – | – | – | >50% | 47% | >50% | – |
| CC(=O)OC1CCc2c1[nH]c1c2C(=O)C(N2CC2)=CC1=O (stereo not given) | – | 651000 | – | – | 34% | – | – | – | – |
| O=C1C=C(N2CC2)C(=O)c2c1[nH]c1c2CCC1O (stereo not given) | – | 405000 | – | – | 22.5% | – | – | – | CC50 [11]: 2190 nM; TGI (NCI-H460 [6]): 102 nM; GI50 (NCI-H460 [7]): 10 nM; CC50 (NCI-H460 [12]): 295 nM |
| O=C1C=C(N2CC2)C(=O)c2c1[nH]c(CO)c2CO | – | 587000 | – | – | 16.7% | >50% | >50% | >50% | – |

| Structure (SMILES) | TGI (NCI-H460 [1]) | Ratio [2] | LC50 [3] | GI50 (NCI-H460 [4]) | Activity (Nucleic Acid) | Activity (B16 [8]) | Activity (B16 [9]) | Activity (B16 [10]) | further results |
| --- | --- | --- | --- | --- | --- | --- | --- | --- | --- |
| CC(=O)OC1CCc2c3c(n(C(C)=O)c21)C(=O)C(N1CC1)=C(C)C3=O (stereo not given) | 437 nM | 56200 | 25100 nM | 83.2 nM | 9% | 15% | 37% | 15% | LC50 (NCI-H460 [5]): 5010 nM |
| CC(=O)OC1CCc2c3c(n(C(C)=O)c21)C(=O)C(C)=C(N1CC1)C3=O (stereo not given) | – | 132000 | – | – | 1.2% | – | – | – | – |
| CC1=C(N2CC2)C(=O)c2[nH]c(CO)c(C)c2C1=O | – | – | – | – | – | 34% | 61% | 37% | – |
| CC1=C(N2CC2)C(=O)c2[nH]c3c(c2C1=O)CCC3O (stereo not given) | 107 nM | 142000 | 72400 nM | 10 nM | 10% | 45% | 75% | – | – |
| O=C1C(N2CC2)=CC(=O)c2c1[nH]c1c2CCC1O (stereo not given) | 57.5 nM | 128000 | 2570 nM | 7.24 nM | 30% | – | – | – | CC50 (NCI-H460 [5]): 1780 nM |
| CC(=O)OCc1[nH]c2c(c1COC(C)=O)C(=O)C(N1CC1)=CC2=O | – | 172000 | – | – | 43% | – | – | – | – |
| CC1=C(N2CC2)C(=O)c2[nH]c(CO)c(CO)c2C1=O | – | 106000 | – | – | 4% | >50% | 54% | >50% | – |
| CC(=O)OC1CCc2c1[nH]c1c2C(=O)C(C)=C(N2CC2)C1=O (stereo not given) | 676 nM | 160000 | 21400 nM | 112 nM | 44% | – | – | – | LC50 (NCI-H460 [5]): 1230 nM |
| CC(=O)OC1CCc2c3c(n(C(C)=O)c21)C(=O)C(N1CC1)=CC3=O (stereo not given) | – | 234000 | – | – | 12% | >50% | 50% | >50% | – |
| CC1=C(N2CC2)C(=O)c2[nH]c(C)c(C)c2C1=O | – | – | – | – | – | >50% | 22% | >50% | – |
| Cn1c(CO)c(CO)c2c1C(=O)C=C(N1CC1)C2=O | 10 nM | 302000 | 4470 nM | 10 nM | 3.8% | >50% | >50% | >50% | LC50 (NCI-H460 [5]): 10 nM |
| CC1=C(N2CC2)C(=O)c2c([nH]c(CO)c2CO)C1=O | 32.4 nM | 81500 | 2880 nM | 10 nM | 2% | >50% | 36% | >50% | LC50 (NCI-H460 [5]): 1170 nM |
| CCOC(=O)c1[nH]c2c(c1CO)C(=O)C=C(N1CC1)C2=O | 4070 nM | – | – | 1580 nM | 2.2% | – | – | – | CC50 [13]: 4790 nM |
| CC(=O)OCc1[nH]c2c(c1COC(C)=O)C(=O)C(C)=C(N1CC1)C2=O | 178 nM | 158000 | 30200 nM | 35.5 nM | 37% | >50% | 74% | >50% | CC50 (NCI-H460 [5]): 603 nM |
| CCOC(=O)c1[nH]c2c(c1CO)C(=O)C(N1CC1)=C(C)C2=O | 10.2 nM | 403000 | 2040 nM | 10 nM | 5.6% | – | – | – | CC50 (NCI-H460 [5]): 87.1 nM |
